Experimental findings from PMC11909909 (BMC Pharmacology & Toxicology, 2025) are described below.

Data set [1] has as its system coagulation parameters (PT, PTA, APTT, TT). The data set can be described thus: Coagulation parameters. Particulars: for PT / TT / APTT / PTA: mean ± SD. In kind it is in vivo, healthy Chinese subjects.
Data set [2] can be described thus: Pharmacokinetics after a single 150 mg oral dose, fasting or postprandial. In kind it is in vivo, healthy Chinese subjects. In outline: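 Healthy volunteers, 50 per fasting or fed trial, in a randomized two-sequence (TRTR/RTRT), four-period, fully replicated crossover with a 7-day washout. Each dose was one 150 mg capsule with 240 mL warm boiled water, given fed after a ~950 kcal high-fat meal. 18 venous samples per period to 48 h in precooled EDTA-K2 tubes, spun 1700g 10 min 4 °C, plasma stored ≤−60 °C. Total-dabigatran range 1.000–300.0 ng/mL; parameters per subject.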

As usually defined, the Tmax is the time at which the peak concentration occurs.

For `CCCCCCOC(=O)N=C(N)c1ccc(NCc2nc3cc(C(=O)N(CCC(=O)OCC)c4ccccn4)ccc3n2C)cc1` [dabigatran etexilate], in data set [1] (both fasting and postprandial), the “change of TT values after administration” value is “increased more significantly”. Besides, the PT in data set [1] (fasting, fourth periodicity, n = 48, screening 13.01 ± 0.490) is reported as 13.07 ± 0.488 s; in data set [1] (fasting, second periodicity, n = 50, screening 13.01 ± 0.490), 12.89 ± 0.475 s; in data set [1] (postprandial, fourth periodicity, n = 50, screening 12.62 ± 0.570), 12.82 ± 0.479 s; in data set [1] (postprandial, second periodicity, n = 50, screening 12.62 ± 0.570), 13.14 ± 0.504 s. Further, the TT in data set [1] (fasting, fourth periodicity, n = 48, screening 17.71 ± 0.880) was 20.73 ± 2.099 s; in data set [1] (fasting, second periodicity, n = 50, screening 17.71 ± 0.880), 19.58 ± 1.976 s; in data set [1] (postprandial, fourth periodicity, n = 50, screening 17.63 ± 0.940) it was 21.30 ± 2.537 s; in data set [1] (postprandial, second periodicity, n = 50, screening 17.63 ± 0.940), 20.78 ± 2.490 s. Also, the APTT in data set [1] (fasting, fourth periodicity, n = 48, screening 36.22 ± 3.090) is reported as 36.61 ± 3.352 s; in data set [1] (fasting, second periodicity, n = 50, screening 36.22 ± 3.090), 36.71 ± 3.947 s; in data set [1] (postprandial, fourth periodicity, n = 50, screening 36.25 ± 2.860) it was 36.22 ± 2.746 s; in data set [1] (postprandial, second periodicity, n = 50, screening 36.25 ± 2.860), 36.06 ± 2.660 s. Besides, the PTA in data set [1] (fasting, fourth periodicity, n = 48, screening 101.7 ± 7.960) came to 101.2 ± 8.167%; in data set [1] (fasting, second periodicity, n = 50, screening 101.7 ± 7.960) it was 104.4 ± 8.741%; in data set [1] (postprandial, fourth periodicity, n = 50, screening 108.9 ± 10.58), 105.5 ± 8.808%; in data set [1] (postprandial, second periodicity, n = 50, screening 108.9 ± 10.58), 100.2 ± 8.297%.
Consider `[H]/N=C(/N)c1ccc(NCc2nc3cc(C(=O)N(CCC(=O)O)c4ccccn4)ccc3n2C)cc1` [dabigatran], for which the Tmax was found to be 4 h in data set [2] (after a high-fat meal, median, both formulations) and 2.5 h in data set [2] (human, plasma, oral, 150 mg).
